Rows were chosen to be rich in hits. Some 1.1% of all compounds tested hit in one or more screens of this group.
PREPL inhibitor: PREPL enzyme inhibitors, primary screen, biochemical, fluorescence polarization; inhibition, % at 5.96 µM; hit rate 0.68% among 320,000; recombinant PREPL, fluorescence polarization activity-based probe; AID 2751, 2010
procasp7 counter: procaspase-7 activators, primary screen, counter-screen for procaspase-3 activator project, biochemical, absorbance, HTS, human | AID 463210, 2010 | hit rate 0.093% among 330,000 | recombinant procaspase-7, Ac-DEVD-pNA absorbance 405 nm; D23A/D198A/D206A triple mutant, cannot self-cleave; scale: DMSO 0, 5 µM enzyme 100 | Caspase-7 (Homo sapiens), P55210 | activation, % at 8.5 µM;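 active = percent activation above the screen-wide mean plus 3 SD, cut at about 25% in these data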
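System: Uncleavable procaspase-7 mutant enzyme; Amount: 2 µM procaspase-7 mutant as dispensed; Schedule: 1 h compound preincubation, 2 h substrate cleavage, 25 °C; Measured by: 405 nm absorbance of p-nitroaniline; Evaluation: percent activation from buffer-corrected 0–120 min absorbance change; Control set: low DMSO alone, high DMSO plus 5 µM PC-7.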
proCasp3 act: activators of human procaspase-3 D3A mutant, primary screen, biochemical, absorbance, PC-3 D3A mutant, single concentration; Caspase-3 (Homo sapiens), P42574; recombinant procaspase-3 D3A, Ac-DEVD-pNA absorbance 405 nm; activation, % at 8.5 µM; hit rate 0.11% among 330,000; AID 463141, 2010;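 active = activation above the mean of all tested compounds plus 3 SD, cut at about 21% in these data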
Target sequence (P42574 whole entry D9A/D28A/D175A): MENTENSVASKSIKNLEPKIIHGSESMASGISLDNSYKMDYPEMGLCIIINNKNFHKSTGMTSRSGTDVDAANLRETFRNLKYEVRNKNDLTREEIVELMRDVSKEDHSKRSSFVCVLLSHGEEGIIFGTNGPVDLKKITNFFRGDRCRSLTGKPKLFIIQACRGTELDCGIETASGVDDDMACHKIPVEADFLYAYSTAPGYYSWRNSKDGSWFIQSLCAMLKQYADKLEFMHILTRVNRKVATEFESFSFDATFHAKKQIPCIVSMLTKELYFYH
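Test system: Procaspase-3 D3A mutant, all three cleavage aspartates alanine | Dosing: Single dose, 8.5 µM nominal compound, 0.8% DMSO | Schedule: 1 h preincubation, 2 h reaction | Technique: 405 nm absorbance of p-nitroaniline, reads at 0 and 120 min | Repeats: One well per compound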
LYPLA2 counter: LYPLA2 inhibitors, primary screen, counter-screen for PME1 inhibitor project, biochemical, fluorescence polarization, FP-Rh probe ABPP; Acyl-protein thioesterase 2 (Homo sapiens), O95372; recombinant LYPLA2; inhibition, % at 5.9 µM; hit rate 0.38% among 320,000; AID 2177, 2009;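 active = inhibition above the screen-wide mean plus 3 SD, limit set per campaign, cut at about 26% in these data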
LYPLA1 counter: LYPLA1 inhibitors, primary screen, counter-screen for PME1 inhibitor project, biochemical, fluorescence polarization, FP-Rh probe ABPP; Acyl-protein thioesterase 1 (Homo sapiens), O75608; recombinant LYPLA1; inhibition, % at 5.9 µM; hit rate 0.16% among 320,000; AID 2174, 2009;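 active = inhibition above the mean of all tested compounds plus 3 SD, set per campaign, cut at about 14% in these data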;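 note: inhibitors block serine hydrolase probe labeling of LYPLA1 so polarization falls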
Target sequence (O75608 whole entry, looked up): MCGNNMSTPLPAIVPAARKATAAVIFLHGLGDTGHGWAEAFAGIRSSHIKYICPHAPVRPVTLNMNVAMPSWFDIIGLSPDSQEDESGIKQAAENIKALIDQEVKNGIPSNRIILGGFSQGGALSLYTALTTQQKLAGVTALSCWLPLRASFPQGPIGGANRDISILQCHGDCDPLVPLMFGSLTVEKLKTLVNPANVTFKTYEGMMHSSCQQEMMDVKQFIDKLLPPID
PREPL inh cf: human PREPL enzyme inhibitors, confirmation, biochemical, fluorescence polarization; recombinant PREPL, fluorescence polarization activity probe; hit rate 67% among 2,000; inhibition, % at 5.96 µM; shares compounds with PREPL inhibitor
procasp7 triplic: procaspase-7 activators, counter-screen for procaspase-3 activator project, biochemical, absorbance, triplicate, human; shares compounds with proCasp3 act; recombinant procaspase-7, Ac-DEVD-pNA absorbance; asp23/198/206-to-Ala mutant, cannot self-cleave; activation, % at 8.5 µM; 210 tested, under 10 active;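 active = mean activation above a set limit taken from an earlier procaspase-7 screen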
proCasp3 confirm: activators of human procaspase-3 D3A mutant, confirmation, biochemical, absorbance, PC-3 D3A mutant, triplicate | shares compounds with proCasp3 act | recombinant PC-3 D3A, Ac-DEVD-pNA absorbance 405 nm; 100% is higher-enzyme control | activation, % at 8.5 µM | hit rate 10% among 210;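 active = mean activation above a set limit carried over from the earlier primary screen, cut at about 22% in these data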
A number is an active result; - = inactive; . = no result given. Cut-off read from the data, not from the text of the source, unless noted: active = inhibition above about 43%; inactive = the rest.

SMILES	PREPL inhibitor	procasp7 counter	proCasp3 act	LYPLA2 counter	LYPLA1 counter	PREPL inh cf	others
CN1CCN(C(=O)C2=C[C@@H](c3ccc(C(F)(F)F)cc3)C[C@@H](OCc3ccc(CO)cc3)O2)CC1	59	-	-	-	-	59
COc1ccc(N2CCN(C(=O)CN3C(=O)NC(C)(c4ccc5ccccc5c4)C3=O)CC2)cc1 (stereo not drawn)	57	-	-	-	-	53
CCn1c(=O)c(C(=O)CN(C)Cc2cccc(OC)c2OC)c(N)n(Cc2ccccc2)c1=O	-	-	-	-	-	.
NC(=O)c1cc([N+](=O)[O-])c(Cl)cc1NCc1ccccn1	-	-	-	-	-	.
COc1ccc(/C=N/N=C/c2ccc(OC)c(OC)c2)cc1OC	-	-	-	-	-	.
O=C1C(NS(=O)(=O)c2cccs2)=C(N2CCN(c3cccc(Cl)c3)CC2)C(=O)c2ccccc21	58	-	-	-	-	56
C#CCOCCOCCOCCNc1nc(N2CCN(C(=O)C(CCC(=O)O)n3cc(C(N)CC(C)C)nn3)CC2)nc(N2CCN(C(=O)C(Cc3cc4ccccc4[nH]3)n3cc(C(N)Cc4ccc(O)cc4)nn3)CC2)n1 (stereo not drawn)	-	-	-	-	-	.
COc1ccc(NC(=O)c2ccc(Cn3cc(Cl)cn3)cc2)cc1	-	-	-	-	-	.
O=C(c1cc([N+](=O)[O-])ccc1Cl)N1CCN(c2ccc([N+](=O)[O-])cc2)CC1	65	-	-	-	-	58
CC(=O)c1ccc(NC(=O)COC(=O)CCN2C(=O)c3cccc([N+](=O)[O-])c3C2=O)cc1	-	-	-	-	-	.
O=C(c1cc(COc2ccc(F)cc2Cl)on1)N1CCCC(OCc2cccnc2)C1 (stereo not drawn)	-	-	-	-	-	.
CC(=O)Nc1nc(C)c(C(C)=O)s1	-	-	25	-	-	.	procasp7 triplic=-;proCasp3 confirm=-
CSc1ccc(Cl)c(C(=O)Nc2cc(S(=O)(=O)N3CCOCC3)ccc2N2CCOCC2)c1	-	-	-	.	.	.
Cc1ccc(NS(=O)(=O)c2ccc(C)c(C(=O)NCC(c3ccccc3)N(C)C)c2)cc1 (stereo not drawn)	-	-	-	-	-	.
CC(=O)Nc1ccc(S(=O)(=O)N2CCCN(c3nc(C)cc(C)c3C#N)CC2)cc1	-	-	-	-	-	.
CC(=O)Nc1ccc(Nc2ccc3c4c(cc(=O)n3C)-c3ccccc3C(=O)c24)cc1	-	-	-	-	-	.
CCN(CC)c1ccc(-c2sc(Nc3ccccc3)n[n+]2-c2ccc(F)cc2)cc1	54	-	-	-	-	66
COCCN1C=C2C(=O)C(C)(OC(=O)CCC(=O)OC)C(=O)C(Br)=C2C=C1c1ccc(OC)cc1 (stereo not drawn)	64.0	-	-	-	-	-
Cc1nnc(N2C(=O)C(=O)/C(=C(/O)c3ccc4c(c3)OCCO4)C2c2ccc([N+](=O)[O-])cc2)s1 (stereo not drawn)	-	-	-	-	-	.
Cc1ccc(N(CC(=O)NCC2CCCO2)C(=O)CCC(=O)Nc2nccs2)cc1C (stereo not drawn)	-	-	-	-	-	.
C=CCn1cc(/C=N/Nc2nc3ccccc3[nH]2)c2ccccc21	45	-	-	-	-	50
O=[N+]([O-])c1cc(/C=N/O)ccc1Oc1cccc(Cl)c1	-	-	-	-	-	.
CC12CNCC(C)(CN(C3(O)C(=O)Nc4ccc(Br)cc43)C1)C2=O (stereo not drawn)	-	-	-	-	-	.
COc1ccc(S(=O)(=O)N(C)c2ccc(C(=O)NCC3CCCO3)cc2)cc1OC (stereo not drawn)	-	-	-	-	-	.
Oc1c(CN2CCCCC2)cc(COCc2ccccc2)c2cccnc12	56	-	-	-	-	84
SMILES	PREPL inhibitor	procasp7 counter	proCasp3 act	LYPLA2 counter	LYPLA1 counter	PREPL inh cf	others
CN(C)c1ccc(C2C=C(c3ccc(Cl)cc3OC(F)F)Nc3ncnn32)cc1 (stereo not drawn)	56	-	-	-	-	49
CCN(CC)CCCN1C=C2C(=O)C(C)(OC(=O)CCC(=O)OC)C(=O)C(Br)=C2C=C1c1ccc(OC)cc1 (stereo not drawn)	70.2	-	-	-	-	59.6
CNC(=O)C1CCN(S(=O)(=O)c2c(C)noc2/C=C/c2ccc(C)cc2)CC1	-	-	-	-	-	.
Cc1ccc(C2=CC(c3ccc(N(C)C)cc3)n3nnnc3N2)cc1 (stereo not drawn)	59	-	-	-	-	54
CC(SC1=NCCN1S(=O)(=O)c1ccccc1)c1ccccc1 (stereo not drawn)	-	-	-	-	-	.
O=C1C(Cl)=C(N2CCN(c3ccccc3[N+](=O)[O-])CC2)C(=O)c2ccccc21	58	-	-	-	-	44
Cc1c(C)c2ccc(OC(C)C(=O)NCc3ccccn3)cc2oc1=O (stereo not drawn)	-	-	23	-	-	.	procasp7 triplic=-;proCasp3 confirm=-
C#CCOCCOCCOCCNc1nc(N2CCOCC2)nc(N2CCN(C(=O)[C@H](CCCN=C(N)N)n3cc(C(N)[C@@H](C)CC)nn3)CC2)n1 (stereo partly drawn)	-	-	-	.	.	.
O=C(c1ccc(Br)o1)N1CCN(C/C=C/c2ccccc2)CC1	-	-	-	-	-	.
OCC1CCCCN1CCNCc1cn[nH]c1-c1cccc2ccccc12 (stereo not drawn)	44	-	-	-	-	-
CCN1/C(=C/c2ccc3cc(C)ccc3[n+]2CC)Sc2ccccc21	65	-	-	-	-	57
CCCS(=O)(=O)N1CCc2ccc(NC(=O)C3CCCO3)cc2C1 (stereo not drawn)	-	-	-	-	-	.
COC(=O)CCC(=O)OC1(C)C(=O)C2=CN(C3CCCC3)C(c3ccc(OC)cc3)=CC2=C(Br)C1=O (stereo not drawn)	54.4	-	-	-	-	-
O=C(C1CCCN(S(=O)(=O)c2cccc3nonc23)C1)N1CCN(c2cccc(Cl)c2)CC1 (stereo not drawn)	-	-	-	-	-	.
CN(C)c1ccc(C(CNC(=O)c2ccc(-c3ccccc3)cc2)N2CCOCC2)cc1 (stereo not drawn)	47	-	-	-	-	65
O=C(NCc1ccccc1)c1ccc2nc(-c3ccco3)c(-c3ccco3)nc2c1	61.0	-	-	-	-	43.5
Cc1ccc(NC(=O)C2CCCN2C(=O)OCc2ccccc2)cc1F (stereo not drawn)	-	-	-	-	-	.
CCOC(=O)c1sc(NCc2ccco2)c(-c2nc3ccccc3s2)c1N	45.0	-	-	-	-	45.6
CN(C)c1ccc(NC(=O)c2ccc(Cn3cc([N+](=O)[O-])cn3)cc2)cc1	48	-	-	-	-	57
Clc1ccccc1-c1nc(-c2ccc(Br)o2)no1	-	-	-	-	-	.
C#CCOCCOCCOCCNc1nc(N2CCN(C(=O)[C@H](Cc3cc4ccccc4[nH]3)n3cc([C@@H](N)C(C)CC)nn3)CC2)nc(N2CCN(C(=O)[C@H](CCCCN)n3cc([C@@H](N)CC(C)C)nn3)CC2)n1 (stereo partly drawn)	45.6	-	-	-	-	50.1

Bioassay records as filed in PubChem BioAssay.
